Most compounds without a hit are left out; they make up all but 1.4% or so of the library.
CTSL1 counter = cathepsin L1 inhibition, PFM18AAP counter-screen; recombinant F. hepatica cathepsin L1, Z-Leu-Arg-MCA fluorescence; inhibition, % at 5.96 µM; actives 0.49% (n = 300,000);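 active = inhibition above the mean of all tested compounds plus 3 SD, set per screening campaign, cut at about 17% in these data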;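 also: 0% = plate median of test compound wells and 100% = 1 µM Z-Phe-Ala-diazomethylketone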
Diaphorase inh = counter-screen for diaphorase-based assays: diaphorase inhibitors and chemical oxidizers; diaphorase resazurin-to-resorufin fluorescence, NADH, 16 min; bacterial (C. kluyveri) enzyme, not human; inhibition, % at 20 µM; actives 0.69% (n = 190,000); AID 1217;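 active = primary screen inhibition at 20 µM above a set limit, cut at about 50% in these data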;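 also: plate controls were DMSO with full reaction for no effect and wells lacking NADH for full effect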
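System: Diaphorase enzyme from Clostridium kluyveri | Amount: Enzyme working solution with 0.14 U/mL diaphorase | Benchmarks: No-NADH positive control and DMSO neutral control | Signal: Fluorescence of resorufin formed from resazurin, Ex 544/Em 590 nm | Schedule: 16-min room-temperature incubation before reading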
Diaphorase act = diaphorase activation or chemical reduction counter-screen; Diaphorase/resazurin coupled assay, resorufin fluorescence, 16 min; active compounds read high; 1 = vehicle wells, 0 = NADH-free wells; activation factor at 20 µM; actives 0.005% (n = 190,000); AID 1229;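 active = diaphorase activity raised at least twofold by the compound at 20 µM; inactive = activation factor below 2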
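Material: bacterial diaphorase enzyme (C. kluyveri); amount: enzyme 0.07 U/mL final; reagent: NADH substrate 0.114 mM plus resazurin dye 0.1 mM, final; doses: single compound dose of 20 µM, 1% DMSO final; timing: 16 min enzyme reaction, ambient temperature; measured by: fluorescence of resorufin, 544 nm excitation, 590 nm emission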
HKDC1 inhibitor = HKDC1 (human) hexokinase inhibition; Q2TB90; recombinant HKDC1, G6PDH/diaphorase resazurin coupled fluorescence; inhibition, % at 20 µM; actives 0.16% (n = 340,000); AID 493160;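 active = inhibition above about 35% when tested at 20 µM, limit read from the data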;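 also: plate controls were DMSO wells with enzyme for no effect and DMSO wells lacking enzyme for full effect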
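System: Recombinant HKDC1 hexokinase | Amount: HKDC1 at 5 µg/mL | Reagent: Glucose with 1 mM ATP | Doses: Single 20 µM dose | Incubation: Reaction time 90 min, room temperature, protected from light | Signal: Coupled resazurin fluorescence, excitation 525 nm, emission 613 nm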
ATG4B inh = ATG4B (human) cysteine protease inhibition | AID 504462 | Q9Y4P1 | inhibition, % at 8.33 µM | actives 0.51% (n = 340,000) | ATG4B cleavage of LC3-PLA2, NBD-HPC fluorescence, 1 h; in the data active = inhibition above about 40%
Target sequence (Q9Y4P1 whole entry, looked up): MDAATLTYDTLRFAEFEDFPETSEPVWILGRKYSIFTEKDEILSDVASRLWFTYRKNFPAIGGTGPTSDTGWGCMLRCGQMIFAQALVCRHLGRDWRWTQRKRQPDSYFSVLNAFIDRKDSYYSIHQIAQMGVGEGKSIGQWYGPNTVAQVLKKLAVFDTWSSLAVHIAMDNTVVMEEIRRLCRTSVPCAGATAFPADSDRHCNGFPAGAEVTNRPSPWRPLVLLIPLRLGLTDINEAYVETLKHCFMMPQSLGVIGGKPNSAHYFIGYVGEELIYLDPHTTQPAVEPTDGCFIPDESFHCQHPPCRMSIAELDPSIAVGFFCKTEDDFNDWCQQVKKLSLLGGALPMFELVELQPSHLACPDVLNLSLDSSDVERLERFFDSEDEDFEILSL
HKDC1 act conf = confirmation of human HKDC1 activators; shares compounds with HKDC1 inhibitor; recombinant HKDC1, G6PDH/diaphorase resazurin fluorescence; active compounds read low; inhibition, % at 20 µM; actives 14% (n = 740); AID 504708;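 active = inhibition at or below a set negative limit, negative inhibition meaning the enzyme was activated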
* marks the source's active call; other numbers are inactive results; nt = not tested or not shown; ! = a repeat was not active.

SMILES	CTSL1 counter	Diaphorase inh	Diaphorase act	HKDC1 inhibitor	ATG4B inh	HKDC1 act conf
CN1CC[C@@]2(C)c3cc(O)ccc3N(C)C2O1 (stereo not given in full)	-0.3	nt	nt	16.4	-12.3	nt
Cc1ccccc1-n1c(O)c(/C=N/Nc2nc3c(c(=O)n(C)c(=O)n3C)n2C)c(=O)[nH]c1=S	-2.4	36.8	0.6	11.1	-4.1	nt
CN1CCN(c2ccc(S(C)(=O)=O)cc2[N+](=O)[O-])CC1	-5.5	-6.0	1.1	-12.1	3.0	nt
Cc1ccc2c(C)c3ccc4ccccc4c3c[n+]2c1	nt	nt	nt	-52.8	0.1	-65.5*
CN1CCN(c2ccc([N+](=O)[O-])c3no[n+]([O-])c23)CC1	17.5*	nt	nt	4.8	11.7	nt
CC1=CC(C)CC(C)OC(=O)CC(c2ccc(O)cc2)NC(=O)C(Cc2c(Br)[nH]c3ccccc23)N(C)C(=O)C(C)NC(=O)C(C)C1 (stereo not given)	nt	nt	nt	5.1	-29.2	nt
CCOC(=O)c1c(-n2c(C)cc(/C=C3\C(=O)NC(=O)N(C)C3=O)c2C)sc2c1CCCC2	3.8	27.7	0.7	51.2*	26.8	34.0
Cn1c(=O)c2c(nc(N/N=C/c3c(O)n(C4CCCCC4)c(=S)[nH]c3=O)n2C)n(C)c1=O	-0.4	nt	nt	-46.3	-5.8	-49.5*
O=c1[nH]c(O)c(/C=C2/C=CC(c3cc(Cl)ccc3Cl)=N2)c(=O)[nH]1	-2.3	nt	nt	40.4*	5.5	nt
CCC(CO)NC(=O)C1C=C2c3cccc4[nH]cc(c34)CC2N(C)C1 (stereo not given)	1.2	nt	nt	-2.2	-1.2	nt
O=C(NCC(c1cccnc1)N1CCOCC1)Oc1ccccc1 (stereo not given)	2.2	16.7	0.8	5.9	-10.7	nt
CS(=O)(=O)CCN1CC2CCCC(C2)C1	nt	nt	nt	-6.1	-4.1	nt
CC(CC(C)(C)N1CC1)=NNC(=O)Nc1cccc2ccccc12	nt	nt	nt	8.1	-10.1	nt
Cc1cc(N2CCCC2)ccc1C=C(C#N)C#N	0.0	8.3	0.9	-6.8	-9.1	nt
COc1ccc(/C=C2\C(=O)NC(=S)N(C)C2=O)cc1C	-3.8	8.1	0.9	36.4*	55.9*	nt
O=C1NC(=S)N(c2ccc(F)cc2)C(=O)/C1=C\c1ccoc1	nt	33.9	0.7	50.9*	85.4*	55.2
NC(=O)c1ccc(N=Cc2c(O)n(Cc3ccco3)c(=O)[nH]c2=O)cc1	2.7	nt	nt	36.2*	4.9	-16.8
CC(CC(C#N)(c1ccccc1)c1ccccc1)N1CCOCC1 (stereo not given)	nt	nt	nt	-4.8	-5.6	nt
COc1ccc(NC2Oc3cc4c(cc3C(c3cc(OC)c(OC)c(OC)c3)C2C)OCO4)cc1 (stereo not given)	nt	nt	nt	9.7	8.5	nt
O=C1CC=C2C3CC4N(CCC45c4ccccc4N1C25)CC3=CCO (stereo not given)	nt	nt	nt	-4.2	-4.8	nt
Cc1nc2ccccc2c(=O)n1-c1ccc(Br)cc1[N+](=O)[O-]	9.8	69.8*	0.3	14.0	-5.1	nt
CC[C@H](C)/C=C(C)/C=C/C1=CC2=C(Cl)C(=O)[C@@](C)(OC(C)=O)C(=O)C2=CO1	0.1	nt	nt	62.8*	66.6*	45.8
O=C(N/N=C\C1C(=O)NC(=S)N(c2ccccc2)C1=O)c1ccc(O)cc1 (stereo not given)	0.7	65.2*	0.3	-7.3	-6.9	nt
COc1ccc(Oc2cc(NC(=O)c3nn(C)cc3[N+](=O)[O-])cc([N+](=O)[O-])c2)cc1	20.2*	21.5	0.8	1.3	-4.6	nt
O=C1CC=C2C3CC4N(CCC45c4cc(O)c(O)cc4N1C25)CC3=CCBr (stereo not given)	nt	nt	nt	44.6*	9.9	25.6
SMILES	CTSL1 counter	Diaphorase inh	Diaphorase act	HKDC1 inhibitor	ATG4B inh	HKDC1 act conf
O=[N+]([O-])c1ccc(OP(=O)(O)Oc2ccc([N+](=O)[O-])cc2)cc1	nt	nt	nt	1.5	-4.4	nt
N#CC1=C(N)Oc2c(c(=O)sc3ccccc23)C1c1ccncc1 (stereo not given)	-1.1	9.4	0.9	-57.7	4.0	-22.4
CN1CC[C@@]2(C)c3cc(O)ccc3N(C)[C@@H]12	nt	nt	nt	33.5	1.8	17.4
CN(C)c1cccc2c(C#N)ccc(N(C)C)c12	3.9	72.1*	0.3	1.8	9.1	nt
CC(O)C1C=CC=CC(=O)OC2CC3OC4C5OC5(C)C(O)CC4(COC(=O)C(O)C(C)CCO1)C2(C)C31CO1 (stereo not given)	nt	nt	nt	-9.8	0.8	nt
CC[C@@H](CO)NC(=O)[C@@H]1C=C2c3cccc4c3c(cn4C)C[C@H]2N(C)C1	17.4*!	33.7	0.7	8.0	-0.3	nt
CC1(C)C(C(=O)N2CCN(c3ccc(Cl)cc3)CC2)C1(C)C	-4.3	nt	nt	-4.8	-7.8	nt
C[C@]12CCC3C(CC[C@H]4C[C@@H](O)CC[C@]34C)C1CC[C@@H]2OC(=O)[C@H](N)CCCCN (stereo not given in full)	nt	nt	nt	-4.0	3.3	nt
N#CC(C#N)=Cc1ccc(C=C(C#N)C#N)cc1	nt	nt	nt	37.6*	9.6	-4.5
CC(=O)c1ccc2c(c1)C1C(Cl)C(Sc3ccccc3[N+](=O)[O-])CC1C(c1ccccc1[N+](=O)[O-])N2 (stereo not given)	2.3	63.4*	0.4	15.6	12.6	nt
O=C(O)CC1OCC=C2CN3CCC45C6=CC(=O)C(=O)C([N+](=O)[O-])=C6NC4C1C2CC35 (stereo not given)	105.7*	nt	nt	42.5*	7.3	28.5
NC(=Nc1ccccc1)NN=Cc1c[nH]c2ccccc12	nt	nt	nt	-6.3	-3.5	nt
COC(=O)C1CN(C#N)N(c2ccc(Cl)cc2)C12c1ccccc1-c1ccccc12 (stereo not given)	1.0	7.9	0.9	87.2*	0.8	73.6
CCOC(=O)c1cnc(SCc2ccc(Cl)c(Cl)c2)nc1N1CC1	nt	nt	nt	11.0	5.0	nt
COC(=O)C1=C(C(=O)OC)SC2(S1)C(C(=O)OC)=C(C(=O)OC)Sc1c2ssc1=O	nt	nt	nt	-108.7	2.5	-88.9*
CC1=C(C)CC2(C(=O)NC(=S)NC2=O)C(C)C1 (stereo not given)	nt	nt	nt	-1.1	-3.4	nt
O=C(NC(C(Cl)Cl)N1CCOCC1)c1ccccc1 (stereo not given)	67.8*	14.0	0.9	-8.0	-16.5	nt
O=C(NN=Cc1ccc(N(CCCl)CCCl)cc1)c1cccnc1	nt	nt	nt	-2.2	1.6	nt
O=c1c2ccccc2[se]n1-c1ccccc1	-3.1	70.4*	0.3	-115.9	7.7	5.0
CC1=Nc2ccccc2/C1=C/c1c(O)[nH]c(=O)[nH]c1=O	0.5	nt	nt	8.3	2.9	nt
Cc1ccsc1/C=C1\C(=O)NC(=S)N(C)C1=O	2.6	nt	nt	5.0	5.2	nt
O=c1c2ccccc2nc(-c2ccccc2)n1-c1ccccc1	-5.6	nt	nt	-0.3	7.2	nt

Assay outcomes (PubChem)
